In paper PMC9218293 (Molecular Therapy Oncolytics, 2022):
Where two headings read alike, the source gives them in different places.

Key:
[1] = test system: TME of YUMM1.7R-derived tumors; assay: Flow cytometry of tumor-infiltrating immune cells; type: in vivo, C57BL/6 mice; conditions: VEM 20 mg/kg i.p. daily, n = 6
YUMM1.7R-derived tumors = assay: Syngeneic mouse melanoma model, tumor growth and survival; type: in vivo, C57BL/6 mice; conditions: 20 mg/kg i.p. daily; n = 6 mice/group; Figure 1A
Summary of the method: (§1)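 Tumors were established in C57BL/6 mice (6–8 weeks) by s.c. injection of 3 × 10⁵ YUMM1.7P or YUMM1.7R cells. Daily i.p. vehicle or vemurafenib was given at 20 mg/kg. Tumor size was monitored, n = 6 mice/group, as means ± SEM with two-way ANOVA and Tukey's post hoc test. Mice with tumors >1,500 mm³ were euthanized.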

[2] = test system: TME of YUMM1.7P-derived tumors; assay: Flow cytometry of tumor-infiltrating immune cells; type: in vivo, C57BL/6 mice; conditions: VEM 20 mg/kg i.p. daily, n = 6
Summary of the method: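 C57BL/6 mice (6–8 weeks) received 3 × 10⁵ YUMM1.7P cells s.c. Vehicle or vemurafenib was given at 20 mg/kg i.p. daily. Tumors were harvested and dissociated to single cells. Dead cells were excluded with fixable viability dye eFluor 506. Populations were gated as frequencies among live/dead⁻CD45⁺ cells: MDSCs CD45⁺CD11b⁺Gr1⁺, TAMs CD45⁺Gr1⁻CD11b⁺F4/80⁺, CD8⁺ T cells CD45⁺CD3⁺CD8⁺. n = 6 mice/group, means ± SEM.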

YUMM1.7P cells = assay: WST-8 cell viability assay; type: cell-based; conditions: Mus musculus, read-out: IC50 value of vemurafenib for YUMM1.7P cells
Summary of the method: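 Parental mouse melanoma YUMM1.7 cells (BRAF V600E) were grown in DMEM/F12 with 10% fetal bovine serum and 1% penicillin/streptomycin at 37°C, humidified 5% CO₂.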

YUMM1.7R cells = assay: WST-8 cell viability assay; type: cell-based; conditions: Mus musculus
Summary of the method: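 Resistant YUMM1.7R cells were derived by exposing parental YUMM1.7 cells to vemurafenib for 8–10 weeks, with the concentration escalated from a low (condition 1) or medium (condition 2) start. They were then kept under continuous 5 μM vemurafenib in DMEM/F12 with 10% fetal bovine serum and 1% penicillin/streptomycin at 37°C, 5% CO₂.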

[3] = test system: P-ERK1/2 (Thr202/Tyr204) in YUMM1.7P cells; assay: Immunoblotting for P-ERK1/2 after vemurafenib; type: cell-based, mouse; conditions: vemurafenib 5 μM, immunoblot, Figure S1C
[4] = test system: P-ERK1/2 (Thr202/Tyr204) in YUMM1.7R cells; assay: Immunoblotting for P-ERK1/2 after vemurafenib; type: cell-based, mouse; conditions: vemurafenib 5 μM; YUMM1.7R condition 1; immunoblot; Figure S1C
YUMM1.7P-derived tumors = assay: Syngeneic mouse melanoma model, tumor growth; type: in vivo, C57BL/6 mice; conditions: 20 mg/kg i.p. daily; n = 6 mice/group; Figure 1A
Summary of the method: as §1

## CCCS(=O)(=O)Nc1ccc(F)c(C(=O)c2c[nH]c3ncc(-c4ccc(Cl)cc4)cc23)c1F [vemurafenib]
[1]; Figure 1B
  frequency of MDSCs: reduction
[1]; Figure 1C
  frequency of TAMs: reduction
[1]; Figure 1D
  frequency of CD8+ T cells: failed to increase
[1]; Figure S3
  frequency of CD3+CD4+ T cells: No significant change
YUMM1.7R-derived tumors
  tumor growth: unaffected
[2]; CD45+CD3+CD8+, Figure 1D
  frequency of CD8+ T cells: increased
[2]; CD45+CD11b+Gr1+, Figure 1B
  frequency of MDSCs: significant decrease
[2]; CD45+Gr1-CD11b+F4/80+, Figure 1C
  frequency of TAMs: significant decrease
[2]; Figure S3
  frequency of CD3+CD4+ T cells: No significant change
YUMM1.7P cells
  IC50: 3.12 µM
YUMM1.7R cells; read-out: IC50, YUMM1.7R (condition 1)
  IC50: 10.4 µM
YUMM1.7R cells; read-out: IC50, YUMM1.7R (condition 2)
  IC50: 9.48 µM
[3]
  ERK phosphorylation: considerable reduction
[4]
  ERK phosphorylation: this reduction was dramatically suppressed
YUMM1.7P-derived tumors
  inhibition of tumor growth: highly sensitive
